Source: ChEMBL document CHEMBL1127616, “Synthesis, structural characterization, and antitumor properties of a novel class of large-ring platinum(II) chelate complexes incorporating the cis-1,4-diaminocyclohexane ligand in a unique locked boat conformation” (J Med Chem, 1994)

Assays:
Assay type in all cases: functional, organism-based
Mus musculus [1] = assay: Tested for the ratio of treated and control tumor to reach 750 mg against murine solid tumor M5076 sarcoma 4.0 mg/kg per injection
How it was run: (§1)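 Solid tumor growth delay assay; B16 melanoma and M5076 sarcoma were run in B6C3F1 (C57BL/6 × C3HF1) mice of 18–22 g. Tumor fragments were implanted SC on day 0, then drug in 0.9% saline was given IP on days 1, 5, 9 or days 3, 7, 11, mg/kg per injection. T − C is the difference in days for treated and control tumors to reach 750 mg. Net log cell kill is tumor burden reduction during therapy. Cured mice were excluded.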

Mus musculus [2] = assay: Tested for net cell kill tumor burden reduction during therapy at the dose 4.0 mg/kg in B16 melanoma; parameters: dose 4 mg/kg; how it was run: as §1
L1210 [3] = assay: Tested for in vivo weight change against murine L1210 Pt-resistant leukemia at the dose of 1.5 mg/kg per injection in experiment 1; conditions: Mus musculus
How it was run: (§2)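 Leukemia life-span assays used CD2F1 (Balb/c × DBA/2F1) mice weighing 18–22 g. Cells were inoculated IP on day 0, and compounds in 0.9% saline were given IP, dosed by average cage weight. Weight change is the difference in mean group weight between the last and first treatment days.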

L1210 [4] = assay: Tested for the ratio of treated and control against solid tumor murine L1210 Pt-resistant leukemia 1.6 mg/kg per injection in experiment 2; T/C; conditions: Mus musculus
How it was run: (§3)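 Murine leukemia life span assay in CD2F1 (Balb/c × DBA/2F1) mice, 18–22 g, randomized, with IP tumor cell inoculation on day 0. Depending on the model, the inoculum was 1 × 10^4 cells with IP dosing on days 3, 7 and 11, or 1 × 10^6 cells with IP dosing on days 1, 5 and 9. Drug was given in 0.9% saline, mg/kg per injection, by average cage weight. Read-outs were median day of death and %T/C. Mice alive 60 days after treatment counted as cured and were excluded.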

L1210 [5] = assay: Tested for the ratio of number of survivors / total number after 60 days at the dose of 3.0 mg/kg per injection against murine L1210 Pt-resistant leukemia in experiment 1; conditions: Mus musculus
How it was run: (§4)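 CD2F1 (Balb/c × DBA/2F1) mice, 18–22 g, randomized and inoculated IP with counted leukemia cells on day 0, then re-randomized. Three IP treatments, dissolved in 0.9% saline and dosed on average cage weight, with dose in mg/kg per injection across a full toxic-to-ineffective range. Median life span and %T/C were recorded. Survivors at 60 days were counted as cured and excluded from %T/C.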

Mus musculus [6] = assay: Tested for median life span against solid tumor P388 Pt-resistant leukemia at 2.3 mg/kg per injection; how it was run: as §4
Mus musculus [7] = assay: Tested for in vivo weight change against murine P388Pt-resistant leukemia at the dose of 3.7 mg/kg per injection; how it was run: as §2
L1210 [8] = assay: Tested for median life span against solid tumor L1210 Pt-resistant leukemia at 3.0 mg/kg per injection in experiment 1; conditions: Mus musculus
How it was run: (§5)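 CD2F1 mice weighing 18–22 g were inoculated IP with leukemia cells on day 0. Compounds in 0.9% saline were given IP in three injections, dosed by average cage weight, over a dose range from toxic to ineffective. Median life span was recorded, with cause of death assessed at necropsy and 60-day survivors counted as cured.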

L1210 [9] = assay: Tested for the ratio of treated and control against solid tumor murine L1210 leukemia 3.0 mg/kg per injection in experiment 1; T/C; conditions: Mus musculus; how it was run: as §3
L1210 [10] = assay: Tested for median life span against solid tumor L1210 leukemia at 3.0 mg/kg per injection in experiment 1; conditions: Mus musculus; how it was run: as §5
L1210 [11] = assay: Tested for in vivo weight change against murine L1210 leukemia at the dose of 2.5 mg/kg per injection in experiment 2; conditions: Mus musculus; how it was run: as §2
Mus musculus [12] = assay: Tested for in vivo weight change against murine P388Pt-resistant leukemia at the dose of 2.3 mg/kg per injection; how it was run: as §2
L1210 [13] = assay: Tested for median life span against solid tumor L1210 leukemia at 1.6 mg/kg per injection in experiment 2; conditions: Mus musculus; how it was run: as §5
L1210 [14] = assay: Tested for median life span against solid tumor L1210 leukemia at 1.5 mg/kg per injection in experiment 1; conditions: Mus musculus; how it was run: as §5
L1210 [15] = assay: Tested for in vivo weight change against murine L1210 Pt-resistant leukemia at the dose of 1.6 mg/kg per injection in experiment 2; conditions: Mus musculus; how it was run: as §2
Mus musculus [16] = assay: Tested for the ratio of number of survivors / total number after 60 days at the dose of 5.0 mg/kg per injection against murine P388 Pt-resistant leukemia; how it was run: as §4
Mus musculus [17] = assay: Tested for the ratio of treated and control against solid tumor murine P388 Pt-resistant leukemia 5.0 mg/kg per injection; T/C; how it was run: as §3
Mus musculus [18] = assay: Tested for the ratio of number of survivors / total number after 60 days at the dose of 10 mg/kg per injection against murine P388 Pt-resistant leukemia; how it was run: as §4
Mus musculus [19] = assay: Tested for the ratio of number of survivors / total number after 60 days at the dose of 5.0 mg/kg per injection against murine leukemia P388; how it was run: as §4
L1210 [20] = assay: Tested for median life span against solid tumor L1210 Pt-resistant leukemia at 6.0 mg/kg per injection; conditions: Mus musculus; how it was run: as §5
Mus musculus [21] = assay: Tested for in vivo weight change against murine P388 leukemia at the dose of 10 mg/kg per injection; how it was run: as §2
L1210 [22] = assay: Tested for the ratio of treated and control against solid tumor murine L1210 leukemia 4.0 mg/kg per injection in experiment 1; T/C; conditions: Mus musculus; how it was run: as §3
L1210 [23] = assay: Tested for the ratio of treated and control against solid tumor murine L1210 Pt-resistant leukemia 6.0 mg/kg per injection; T/C; conditions: Mus musculus; how it was run: as §3
L1210 [24] = assay: Tested for the ratio of number of survivors / total number after 60 days at the dose of 4.0 mg/kg per injection against murine L1210 Pt-resistant leukemia in experiment 1; conditions: Mus musculus; how it was run: as §4
L1210 [25] = assay: Tested for in vivo weight change against murine L1210 leukemia at the dose of 5.0 mg/kg per injection in experiment 2; conditions: Mus musculus; how it was run: as §2
Mus musculus [26] = assay: Tested for the ratio of number of survivors / total number after 60 days at the dose of 10 mg/kg per injection against murine leukemia P388; how it was run: as §4
Mus musculus [27] = assay: Tested for the ratio of treated and control against solid tumor murine P388 leukemia 10 mg/kg per injection; T/C; how it was run: as §3
P388 = assay: Tested for in vivo weight change against murine P388 leukemia at the dose of 5.0 mg/kg per injection; conditions: Mus musculus; how it was run: as §2
Mus musculus [28] = assay: tested for in vivo weight change against murine M5076 sarcoma at the dose of 9.0 mg/kg per injection
How it was run: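 Host weight change in the SC M5076 sarcoma growth delay test in B6C3F1 mice. Drug was given IP in 0.9% saline, mg/kg per injection. Weight change is the maximum treatment-related weight loss.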

L1210 [29] = assay: Tested for in vivo weight change against murine L1210 leukemia at the dose of 4.0 mg/kg per injection in experiment 1; conditions: Mus musculus; how it was run: as §2
Mus musculus [30] = assay: Tested for the ratio of treated and control tumor to reach 750 mg against murine solid tumor M5076 sarcoma 9.0 mg/kg per injection; how it was run: as §1
L1210 [31] = assay: Tested for in vivo weight change against murine L1210 leukemia at the dose of 10 mg/kg per injection in experiment 2; conditions: Mus musculus; how it was run: as §2
Mus musculus [32] = assay: Tested for median life span against solid tumor P388 leukemia at 5.0 mg/kg per injection; how it was run: as §3
L1210 [33] = assay: Tested for the ratio of treated and control against solid tumor murine L1210 leukemia 5.0 mg/kg per injection in experiment 2; T/C; conditions: Mus musculus; how it was run: as §3
Mus musculus [34] = assay: Tested for median life span against solid tumor P388 Pt-resistant leukemia at 10 mg/kg per injection; how it was run: as §5

Work on [Pt(cis-1,4-dach)CL2] yielded a T-C (Mus musculus [1]) of 13.5 days, a Log net cell kill (Mus musculus [2]) of -0.5 and a Weight change (L1210 [3]) of 1.9 g. For the same substance, the Ratio (L1210 [4]) was 146%, the 60-day survivors (L1210 [5]) was 2 and the Survivors (Mus musculus [6]) was 21 days. The Weight change (Mus musculus [7]) was -5.2 g, the MLS (L1210 [8]) was 17 days and the Ratio (L1210 [9]) was 203%. It also gave an MLS (L1210 [10]) of 21.5 days, a Weight change (L1210 [11]) of -1.9 g and a Weight change (Mus musculus [12]) of -0.1 g. The MLS (L1210 [13]) was 21.3 days, the MLS (L1210 [14]) was 23 days and the Weight change (L1210 [15]) was 1.9 g.

In the case of CISPLATIN, the Survivors (Mus musculus [16]) is reported as 0, the T/C (Mus musculus [17]) is reported as 132% and the Survivors (Mus musculus [18]) is reported as 0. It also gave a Survivors (Mus musculus [19]) of 0, an MLS (L1210 [20]) of 12 days and a Weight change (Mus musculus [21]) of -5.5 g. For the same substance, the Ratio (L1210 [22]) was 184%, the Ratio (L1210 [23]) was 118% and the Survivors (L1210 [24]) was 0. It also gave a Weight change (L1210 [25]) of 0.5 g, a Survivors (Mus musculus [26]) of 3 and a T/C (Mus musculus [27]) of 86%. For the same substance, the Weight change (P388) was 0.2 g, the Weight change (Mus musculus [28]) was -5.1 g and the Weight change (L1210 [29]) was 1 g. It also gave a T-C (Mus musculus [30]) of 15.9 days, a Weight change (L1210 [31]) of -3.3 g and an MLS (Mus musculus [32]) of 29 days. For the same substance, the Ratio (L1210 [33]) was 172% and the MLS (Mus musculus [34]) was 18 days.
